Source: ChEMBL document CHEMBL1142465, “Novel potent inhibitors of A. thaliana cytokinin oxidase/dehydrogenase” (Bioorg Med Chem, 2008)

Legend:
Histidine kinase 4 = Histidine kinase 4 (Arabidopsis thaliana, UniProt Q9C5U0); test: Activation of Arabidopsis thaliana AHK4/CRE1 receptor expressed in Escherichia coli KMI001 by beta-galactosidase activity
[1] = target: T1, Cytokinin dehydrogenase 2 (Arabidopsis thaliana, UniProt Q9FUJ3); test: Inhibition of sArabidopsis thaliana CKX2 expressed in Saccharomyces cerevisiae 23344c ura-
T1 sequence (Q9FUJ3 whole entry): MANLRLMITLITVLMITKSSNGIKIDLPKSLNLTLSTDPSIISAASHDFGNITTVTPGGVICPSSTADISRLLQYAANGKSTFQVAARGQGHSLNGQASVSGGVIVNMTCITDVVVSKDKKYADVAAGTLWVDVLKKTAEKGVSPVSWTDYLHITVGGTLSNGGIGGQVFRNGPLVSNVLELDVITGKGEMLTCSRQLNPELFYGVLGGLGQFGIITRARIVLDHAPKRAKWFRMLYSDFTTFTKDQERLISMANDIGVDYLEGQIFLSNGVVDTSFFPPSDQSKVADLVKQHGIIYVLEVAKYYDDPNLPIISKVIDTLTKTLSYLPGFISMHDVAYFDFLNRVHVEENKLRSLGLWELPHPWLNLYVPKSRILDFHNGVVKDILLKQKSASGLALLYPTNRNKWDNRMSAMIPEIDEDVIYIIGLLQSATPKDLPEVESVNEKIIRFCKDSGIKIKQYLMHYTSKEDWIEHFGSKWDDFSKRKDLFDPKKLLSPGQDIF

Histidine kinase 3 = target: T2, Histidine kinase 3 (Arabidopsis thaliana, UniProt Q9C5U1); test: Activation of Arabidopsis thaliana AHK3 receptor expressed in Escherichia coli KMI001 by beta-galactosidase activity
T2 sequence (Q9C5U1 whole entry): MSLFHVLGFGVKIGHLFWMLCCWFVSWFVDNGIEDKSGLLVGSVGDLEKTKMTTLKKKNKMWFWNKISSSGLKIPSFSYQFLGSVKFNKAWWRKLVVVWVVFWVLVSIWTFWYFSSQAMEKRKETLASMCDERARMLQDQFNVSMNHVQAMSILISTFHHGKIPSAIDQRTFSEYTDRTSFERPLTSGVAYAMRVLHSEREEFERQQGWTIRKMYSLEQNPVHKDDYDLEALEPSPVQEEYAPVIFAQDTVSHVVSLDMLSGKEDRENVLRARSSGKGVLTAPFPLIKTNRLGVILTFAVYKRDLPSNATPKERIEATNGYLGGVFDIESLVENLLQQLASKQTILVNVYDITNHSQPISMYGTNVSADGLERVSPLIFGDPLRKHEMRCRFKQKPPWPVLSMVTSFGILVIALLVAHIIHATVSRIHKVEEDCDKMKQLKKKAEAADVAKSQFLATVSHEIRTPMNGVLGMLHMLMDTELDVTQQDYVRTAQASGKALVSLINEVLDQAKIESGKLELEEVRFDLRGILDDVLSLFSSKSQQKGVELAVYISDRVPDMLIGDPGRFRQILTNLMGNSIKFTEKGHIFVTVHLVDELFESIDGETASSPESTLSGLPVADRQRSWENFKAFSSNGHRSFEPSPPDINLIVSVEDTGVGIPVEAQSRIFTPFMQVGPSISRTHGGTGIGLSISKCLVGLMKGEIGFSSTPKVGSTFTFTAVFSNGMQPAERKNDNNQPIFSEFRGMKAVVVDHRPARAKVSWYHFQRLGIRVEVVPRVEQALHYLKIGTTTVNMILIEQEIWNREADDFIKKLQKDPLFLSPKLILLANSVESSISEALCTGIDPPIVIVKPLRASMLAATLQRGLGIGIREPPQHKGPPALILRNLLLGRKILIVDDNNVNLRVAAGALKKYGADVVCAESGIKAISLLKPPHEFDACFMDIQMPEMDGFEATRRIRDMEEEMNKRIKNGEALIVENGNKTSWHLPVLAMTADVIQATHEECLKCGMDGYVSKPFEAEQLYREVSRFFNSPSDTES

Amaranthus [2] = test: Cytokinin-like effect in Amaranthus cotyledons assessed as dark induction of betacyanin synthesis at 100 umol/L relative to 6-benzylaminopurine; type: functional; settings: at 100 µM
Triticum aestivum = test: Cytokinin-like effect in wheat assessed as retention of chlorophyll in excised leaves at 100 umol/L by senescence assay relative to 6-benzylaminopurine; type: functional; settings: at 100 µM
Nicotiana tabacum [3] = test: Cytokinin-like effect in tobacco assessed as stimulation of callus growth at 100 umol/L relative to 6-benzylaminopurine; type: functional
Method in brief: (§1)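 Cytokinin-dependent tobacco callus growth in 6-well plates, 3 mL MS medium per well, otherwise per published protocol. Compounds from DMSO stocks diluted into medium, final DMSO ≤0.2%. Five replicates per concentration, whole test repeated at least three times. Activity expressed relative to BAP set at 100 (reference 10^-6 M BAP) at the optimal concentration.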

Nicotiana tabacum [4] = test: Cytokinin-like effect in tobacco assessed as stimulation of callus growth at 10 umol/L relative to 6-benzylaminopurine; type: functional; settings: at 10 µM
Amaranthus [5] = test: Cytokinin-like effect in Amaranthus cotyledons assessed as dark induction of betacyanin synthesis at 10 umol/L relative to 6-benzylaminopurine; type: functional
Method in brief: (§2)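 Dark induction of betacyanin synthesis in Amaranthus cotyledons, per previously published protocol. Compounds from DMSO stocks diluted into medium, final DMSO ≤0.2%. Five replicates per concentration, whole test repeated at least three times. Relative activity taken at the optimal concentration against BAP set at 100 (reference 10^-5 M BAP).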

Nicotiana tabacum [6] = test: Cytokinin-like effect in tobacco assessed as stimulation of callus growth at 1 umol/L relative to 6-benzylaminopurine; type: functional; method in brief: as §1
Nicotiana tabacum [7] = test: Toxicity in tobacco assessed as inhibition of callus growth at 100 uM; settings: in vivo
Method in brief: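 Tobacco callus growth dose-response up to 100 µM in 6-well plates with 3 mL MS medium per well. Compounds from DMSO stocks diluted into medium, final DMSO ≤0.2%. Five replicates per concentration. Readings compared against a control treatment with no cytokinin.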

Nicotiana tabacum [8] = test: Cytokinin-like effect in tobacco assessed as stimulation of callus growth at 0.1 umol/L relative to 6-benzylaminopurine; type: functional; method in brief: as §1
Amaranthus [9] = test: Cytokinin-like effect in Amaranthus cotyledons assessed as dark induction of betacyanin synthesis at 0.1 umol/L relative to 6-benzylaminopurine; type: functional; method in brief: as §2

Sequence of Histidine kinase 4 (Q9C5U0 whole entry): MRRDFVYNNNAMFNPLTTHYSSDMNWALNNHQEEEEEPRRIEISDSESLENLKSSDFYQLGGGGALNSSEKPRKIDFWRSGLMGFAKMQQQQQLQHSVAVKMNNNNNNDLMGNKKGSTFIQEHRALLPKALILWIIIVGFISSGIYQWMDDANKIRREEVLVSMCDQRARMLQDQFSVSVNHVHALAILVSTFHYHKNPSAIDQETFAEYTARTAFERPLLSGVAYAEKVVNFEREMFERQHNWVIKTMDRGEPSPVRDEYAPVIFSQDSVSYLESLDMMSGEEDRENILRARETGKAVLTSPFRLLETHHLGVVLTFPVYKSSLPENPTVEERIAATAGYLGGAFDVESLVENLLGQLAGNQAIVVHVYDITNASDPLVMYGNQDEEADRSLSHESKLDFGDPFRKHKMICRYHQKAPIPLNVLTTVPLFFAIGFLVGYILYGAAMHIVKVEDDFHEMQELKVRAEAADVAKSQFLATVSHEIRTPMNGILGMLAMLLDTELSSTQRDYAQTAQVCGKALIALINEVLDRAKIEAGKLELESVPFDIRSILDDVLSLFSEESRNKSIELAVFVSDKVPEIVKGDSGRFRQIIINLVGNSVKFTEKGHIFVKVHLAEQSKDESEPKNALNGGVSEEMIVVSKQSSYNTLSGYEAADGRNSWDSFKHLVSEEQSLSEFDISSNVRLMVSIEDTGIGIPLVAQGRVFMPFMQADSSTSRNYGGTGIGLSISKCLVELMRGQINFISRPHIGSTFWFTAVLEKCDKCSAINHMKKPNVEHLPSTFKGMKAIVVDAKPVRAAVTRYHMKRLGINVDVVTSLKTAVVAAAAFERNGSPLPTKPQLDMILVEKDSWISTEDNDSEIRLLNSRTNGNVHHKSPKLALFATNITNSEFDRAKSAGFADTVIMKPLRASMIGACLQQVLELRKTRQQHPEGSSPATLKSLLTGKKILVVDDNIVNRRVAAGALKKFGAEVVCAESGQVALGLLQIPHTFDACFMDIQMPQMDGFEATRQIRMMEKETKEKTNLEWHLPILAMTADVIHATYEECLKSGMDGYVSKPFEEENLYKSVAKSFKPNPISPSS

EC50 (Histidine kinase 4) | IC50 [1] | EC50 (Histidine kinase 3) | SMILES | Activity (Amaranthus [2]) | Activity (Triticum aestivum) | Activity (Nicotiana tabacum [3]) | Activity (Nicotiana tabacum [4]) | Activity (Amaranthus [5]) | Activity (Nicotiana tabacum [6]) | Activity (Nicotiana tabacum [7]) | Activity (Nicotiana tabacum [8]) | Activity (Amaranthus [9])
> 50 µM | > 100 µM | 19 µM | Oc1ccccc1Nc1nc(Cl)nc2nc[nH]c12 | – | – | – | – | – | – | – | – | –
4.6 µM | > 100 µM | 16.5 µM | Oc1ccc(Nc2nc(Cl)nc3[nH]cnc23)cc1 | 47.5% | 14% | 60% | – | – | – | – | – | –
31 µM | 12.4 µM | 2.3 µM | COc1cccc(Nc2ncnc3[nH]cnc23)c1 | 124.5% | 13% | – | 42% | – | – | – | – | –
– | > 100 µM | – | COc1cccc(Nc2nc(Cl)nc3c2ncn3C(C)C)c1 | 44% | 5% | – | 38% | – | – | – | – | –
– | 3.9 µM | 10.7 µM | Clc1cccc(Nc2nc(Cl)nc3[nH]cnc23)c1 | – | 11.5% | – | 95% | 119% | – | – | – | –
– | 80 µM | > 50 µM | Clc1nc(Nc2ccccc2)c2nc[nH]c2n1 | 139% | 23% | – | – | – | 103% | – | – | –
– | 50 µM | 50 µM | Fc1ccc(Nc2nc(Cl)nc3[nH]cnc23)cc1 | 92% | 5% | – | – | – | 99% | Non-toxic | – | –
3.75 µM | 3.75 µM | 13 µM | Oc1cccc(Nc2nc(Cl)nc3[nH]cnc23)c1 | 52% | 6% | – | 111% | – | – | – | – | –
24.8 µM | 7.5 µM | 6 µM | Fc1cccc(Nc2nc(Cl)nc3[nH]cnc23)c1 | 147% | 15% | – | – | – | 101% | – | – | –
– | 27 µM | – | COc1cccc(Nc2nc(N)nc3[nH]cnc23)c1 | 116% | 16% | – | 71% | – | – | – | – | –
– | > 100 µM | – | COc1ccc(Nc2nc(Cl)nc3[nH]cnc23)cc1 | 60% | 19% | – | 76% | – | – | – | – | –
– | 14 µM | – | COc1cccc(Nc2nc([N+](=O)[O-])nc3[nH]cnc23)c1 | 43% | 15% | 35.5% | – | – | – | – | – | –
– | > 100 µM | 33 µM | COc1ccccc1Nc1nc(Cl)nc2[nH]cnc12 | 63% | 29% | – | 100% | – | – | – | – | –
– | 61 µM | – | COc1cccc(Nc2nc(Cl)nc3c2ncn3C)c1 | 69% | 30% | – | 76% | – | – | – | – | –
– | > 100 µM | – | COc1cccc(Nc2nc(SC)nc3[nH]cnc23)c1 | 101% | 2% | – | 91% | – | – | – | – | –
> 50 µM | 25.4 µM | 15.1 µM | Clc1ccc(Nc2nc(Cl)nc3[nH]cnc23)cc1 | 139% | 10% | – | 77% | – | – | – | – | –
7 µM | 1.9 µM | 21 µM | COc1cccc(Nc2nc(Cl)nc3[nH]cnc23)c1 | 149% | 11% | – | 103% | – | – | – | – | –
19 µM | 1 µM | 19 µM | COc1cccc(Nc2nc(F)nc3[nH]cnc23)c1 | 107% | 13.5% | – | 74% | – | – | – | – | –
– | – | > 50 µM | c1ccc(Nc2ncnc3[nH]cnc23)cc1 | 52% | 14% | 47% | – | – | – | – | – | –

SMILES | EC50 (Histidine kinase 4) | IC50 [1] | EC50 (Histidine kinase 3) | Activity (Amaranthus [2]) | Activity (Triticum aestivum) | Activity (Nicotiana tabacum [3]) | Activity (Nicotiana tabacum [4]) | Activity (Amaranthus [5]) | Activity (Nicotiana tabacum [6]) | Activity (Nicotiana tabacum [7]) | Activity (Nicotiana tabacum [8]) | Activity (Amaranthus [9])
C/C(=C\CNc1ncnc2[nH]cnc12)CO | 1.1 µM | – | 0.7 µM | 129.6% | 122% | – | 104.6% | – | – | – | – | –
O=C(Nc1ccccc1)Nc1cnns1 [THIDIAZURON] | 1 µM | 29 µM | 0.95 µM | – | 108.7% | – | – | – | – | – | 102.3% | 121.1%
